According to ChEMBL document CHEMBL1955778, “Design and synthesis of novel 7-aminoquinazoline derivatives: antitumor and anticonvulsant activities” (Bioorg Med Chem Lett, 2012):

Columns and labels:
Mus musculus [1] = assay: Anticonvulsant activity in mouse assessed as protection against strychnine-induced seizure at 1.5 mmol/kg, ip administered 30 min prior to strychnine-challenge measured after 60 mins relative to control; format: functional
Mus musculus [2] = assay: Anticonvulsant activity in ip dosed mouse assessed as protection against pentylenetetrazol-induced seizure administered 30 min prior to pentylenetetrazol-challenge measured after 60 mins; format: functional
Procedure, shortened: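 Mice received several doses for quantification. ED50 taken as the dose protecting 50% of mice against pentylenetetrazol-induced seizures.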

Mus musculus [3] = assay: Anticonvulsant activity in mouse assessed as protection against pentylenetetrazol-induced seizure at 1.5 mmol/kg, ip administered 30 min prior to pentylenetetrazol-challenge measured after 60 mins relative to control; format: functional
Mus musculus [4] = assay: Anticonvulsant activity in mouse assessed as protection against maximal electroshock-induced seizure at 1.5 mmol/kg, ip administered 30 min prior to maximal electroshock-challenge measured after 60 mins relative to control; format: functional
Mus musculus [5] = assay: Anticonvulsant activity in mouse assessed as protection against picrotoxin-induced seizure at 1.5 mmol/kg, ip administered 30 min prior to picrotoxin-challenge measured after 60 mins relative to control; format: functional
[6] = Toxicity in ip dose mouse assessed as mortality; format: organism-based; settings: in vivo
Procedure, shortened: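 In mice, LD50 is the dose causing 50% mortality. ED50 is the dose protecting 50% of mice against pentylenetetrazole-induced seizures. Therapeutic index = LD50/ED50.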

[7] = Neurotoxicity in ip dosed mouse assessed as impaired motor coordination administered 30 mins prior to test by chimney test; format: toxicity, organism-based; settings: in vivo
Procedure, shortened: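 Mice, Chimney test. TD50 is the dose that produces minimal neurological toxicity (impaired motor coordination) in 50% of animals, estimated from testing at several doses.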

In the case of `CCCC(CCC)C(=O)[O-].[Na+]` [VALPROATE SODIUM], the Activity (Mus musculus [1]) is reported as 100%, the ED50 (Mus musculus [2]) is reported as 1500 µmol/kg and the Activity (Mus musculus [3]) is reported as 100%. The Activity (Mus musculus [4]) was 100%, the Activity (Mus musculus [5]) was 100% and the LD50 [6] was 3000 µmol/kg. The TD50 at 0.5 h [7] was 2700 µmol/kg.
